Laboratory results: PubChem BioAssay
Calls of active or inactive are those of the source.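 The calls were made as follows, unless noted: active = viability loss from added drug above about 55%, and viability with drug at most 40%, in both replicates (limit read from the data, passing the limit was not always enough); inconclusive = both conditions met in only one replicate; inactive = neither replicate meets both conditions.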

Tests used:
[1] = Her2 expression decrease, cell viability multiplex – SKBR3 breast tumor cells, AlphaScreen, ATP viability, primary screen (AID 461;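 active = Her2 level under about 52% in both replicate screens, with viability over 70% of control, limit read from the data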;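 as to Her2 level: lower value means less Her2 protein in the cells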;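 as to viability: percent of carrier control wells set as 100% viability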); conditions: SKBR3 Her2 protein level, 18-24 h, measured here: SKBR3 viability, ATP luminescence, at 10 µM
[2] = biological target: Receptor tyrosine-protein kinase erbB-2 (Homo sapiens) (UniProt P04626); assay: as above; conditions: 18-24 h, at 10 µM, stronger effect = lower value
Sequence of Receptor tyrosine-protein kinase erbB-2 (Homo sapiens) (P04626 whole entry, looked up): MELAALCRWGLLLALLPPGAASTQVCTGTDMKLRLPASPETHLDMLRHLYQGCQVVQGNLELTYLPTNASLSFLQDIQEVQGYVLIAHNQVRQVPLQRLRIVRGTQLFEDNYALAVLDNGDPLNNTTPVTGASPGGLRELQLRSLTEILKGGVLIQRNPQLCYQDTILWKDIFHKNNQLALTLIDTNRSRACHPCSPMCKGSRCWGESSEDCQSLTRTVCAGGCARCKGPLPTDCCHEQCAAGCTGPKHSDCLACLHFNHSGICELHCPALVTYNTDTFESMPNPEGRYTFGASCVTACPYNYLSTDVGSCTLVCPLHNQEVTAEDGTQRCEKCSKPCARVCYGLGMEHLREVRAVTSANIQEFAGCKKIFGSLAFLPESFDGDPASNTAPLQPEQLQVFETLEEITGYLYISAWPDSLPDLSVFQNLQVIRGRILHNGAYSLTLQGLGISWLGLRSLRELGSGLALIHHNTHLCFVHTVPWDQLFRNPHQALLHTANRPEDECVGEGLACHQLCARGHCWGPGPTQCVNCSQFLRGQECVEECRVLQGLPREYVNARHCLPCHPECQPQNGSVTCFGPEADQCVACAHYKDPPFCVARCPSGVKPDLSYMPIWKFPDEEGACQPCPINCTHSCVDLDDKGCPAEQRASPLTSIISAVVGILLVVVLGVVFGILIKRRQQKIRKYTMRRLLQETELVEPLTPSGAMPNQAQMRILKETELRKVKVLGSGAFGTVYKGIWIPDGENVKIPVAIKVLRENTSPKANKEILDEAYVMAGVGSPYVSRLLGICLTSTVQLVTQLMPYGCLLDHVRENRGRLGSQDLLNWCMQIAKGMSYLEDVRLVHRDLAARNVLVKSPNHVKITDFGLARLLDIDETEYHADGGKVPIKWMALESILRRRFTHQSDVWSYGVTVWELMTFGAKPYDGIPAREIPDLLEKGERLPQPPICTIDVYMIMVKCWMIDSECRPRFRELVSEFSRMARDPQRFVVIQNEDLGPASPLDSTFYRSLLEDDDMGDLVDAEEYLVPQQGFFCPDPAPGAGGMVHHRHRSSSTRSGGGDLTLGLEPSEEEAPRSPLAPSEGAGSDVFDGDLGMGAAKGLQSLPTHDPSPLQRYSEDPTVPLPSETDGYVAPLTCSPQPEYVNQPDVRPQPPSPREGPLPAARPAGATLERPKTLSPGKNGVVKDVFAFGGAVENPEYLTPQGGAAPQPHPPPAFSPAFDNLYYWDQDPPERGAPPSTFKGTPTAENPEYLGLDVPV

[3] = reduced viability of SK-BR-3 breast cancer cells – cell-based, 24 h, human, pilot screen (AID 572;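 active = viability at or below 10% of carrier control in both of two separate runs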;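 also: compound exposure lasted between 18 and 24 h rather than exactly 24 h; 100% = carrier-treated control wells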); conditions: SK-BR-3 viability, CellTiter-Glo luminescence, at 10 µM, stronger effect = lower value
[4] = HUVEC growth inhibition – cell-based, human, primary screen (AID 575;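 active = viability at or below 30% in both replicate assays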;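 also: 100% = median of untreated cell wells with 0.1% DMSO on each plate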); conditions: HUVEC proliferation, CellTiter-Glo luminescence, 72 h; at 10 µM; stronger effect = lower value
Outline: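 Timing: 72 h treatment at 37 °C; material: HUVEC primary cells; technique: CellTiter-Glo luminescence measuring cellular ATP; controls: vehicle and MePR control wells; measure: percent of median DMSO-control luminescence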

[5] = H69AR cell proliferation blockers – human, duplicate replicates, primary screen (AID 580;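 active = viability at or under a set limit in both replicates, limit being median viability minus 3 SD, cut at about 48% in these data, passing the limit was not always enough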;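 also: 100% = mean luminescence of untreated wells and 0% = no signal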); conditions: H69AR lung tumor cells viability, ATP luminescence, 72 h; at 10 µM; stronger effect = lower value
[6] = MRP1 drug-resistance reversers in H69AR cells – cell-based, doxorubicin co-treatment, pilot screen (AID 601); conditions: CellTiter-Glo, 72 h, at 10 µM; for differential viability (reversal): stronger effect = higher value
[7] = yeast transport mutant growth inhibition pilot in 384-well plates, post-Golgi transport modulator project (AID 636; in the data active = inhibition above about 31%); conditions: absorbance 615 nm, about 18 h, stronger effect = higher value
[8] = growth suppression of yeast trafficking mutant, preliminary HTS, modulators of trafficking downstream of Golgi apparatus project, 1536-format plate, OD 615 nm (AID 637; in the data active = inhibition above about 30%); conditions: yeast transport mutant growth, absorbance 615 nm, 18 h; stronger effect = higher value
[9] = H69AR cells + 2 uM doxorubicin, measured here: viability with 2 uM doxorubicin, stronger effect = lower value
[10] = H69AR cells, compound alone cytotoxicity

SMILES | viability [1] | Her2 level [2] | viability [3] | viability [4] | viability [5] | differential viability (reversal) ([6]; H69AR cells + 2 uM doxorubicin) | viability [6, 9] | viability [6, 10] | inhibition [7] | inhibition [8]
CCSc1nnc(NC(=O)CSc2ncccn2)s1 | 97.5% | 102% (inactive) | 97.5% (inactive) | 112% (inactive) | 107% (inactive) | 22.3% (inactive) | 84.5% | 107% | -5.07% (inactive) | -2.74% (inactive)
O=C(CCN1CCN(c2ccc(F)cc2)CC1)Nc1ccccc1F | 91.5% | 91% (inactive) | 91.5% (inactive) | 90.4% (inactive) | 86% (inactive) | -5.33% (inactive) | 91.3% | 86% | -5.73% (inactive) | 4.75% (inactive)
O=C(Cn1c(=O)[nH]n(-c2ccccc2)c1=O)N1CCCc2ccccc21 | 116% | 96% (inactive) | 116% (inactive) | 82.1% (inactive) | 93.7% (inactive) | 8.74% (inactive) | 85% | 93.7% | -5.73% (inactive) | -4.92% (inactive)
N#Cc1nc(-c2ccco2)oc1NCCc1ccccc1 | 92.5% | 98.5% (inactive) | 92.5% (inactive) | 90.6% (inactive) | 97.4% (inactive) | 14.8% (inactive) | 82.6% | 97.4% | -5.58% (inactive) | -10.5% (inactive)
O=S(=O)(c1ccccc1)N(Cc1nc(-c2ccccc2)no1)C1CCCCC1 | 88% | 77% (inactive) | 88% (inactive) | 96.1% (inactive) | 75.5% (inactive) | -4.17% (inactive) | 79.6% | 75.5% | -6.27% (inactive) | -3.33% (inactive)
CCOC(=O)c1cccc(NC(=O)CSc2nnc(-c3cccnc3)n2CC)c1 | 88.5% | 95% (inactive) | 88.5% (inactive) | 101% (inactive) | 109% (inactive) | 13.3% (inactive) | 95.2% | 109% | -4.67% (inactive) | 0% (inactive)
C=CCn1c(-c2cccs2)nc2nc3ccccc3nc21 | 87% | 106% (inactive) | 87% (inactive) | 80.2% (inactive) | 54.3% (inactive) | -18.6% (inactive) | 72.9% | 54.3% | -1.82% (inactive) | -8.73% (inactive)
c1ccc(CNc2c3c(nc4ncnn24)CCCC3)nc1 | 95.5% | 83.5% (inactive) | 95.5% (inactive) | 109% (inactive) | 85.2% (inactive) | -4.29% (inactive) | 89.5% | 85.2% | -5.34% (inactive) | -3.33% (inactive)
COCc1ccccc1Cn1cnc2c1c(=O)n(C)c(=O)n2C | 99% | 77.5% (inactive) | 99% (inactive) | 85.8% (inactive) | 101% (inactive) | 8.8% (inactive) | 92.7% | 101% | -5% (inactive) | 0.49% (inactive)
COc1ccc(CN(CC(=O)NCC2CCCO2)C(=O)CNS(=O)(=O)c2ccc(C)cc2)cc1 (stereo not given) | 107% | 102% (inactive) | 107% (inactive) | 96.3% (inactive) | 97.2% (inactive) | 2.2% (inactive) | 95% | 97.2% | -0.53% (inactive) | -6.23% (inactive)
COc1ccc2oc(=O)c(C(=O)N3CCN(c4ccccc4F)CC3)cc2c1 | 97.5% | 95.5% (inactive) | 97.5% (inactive) | 108% (inactive) | 88.1% (inactive) | -9.48% (inactive) | 97.6% | 88.1% | -6.4% (inactive) | -3.65% (inactive)
CCCCOCCCNC(=O)c1ccccc1OCC | 89% | 88.5% (inactive) | 89% (inactive) | 108% (inactive) | 87.8% (inactive) | 9.53% (inactive) | 78.2% | 87.8% | -3.72% (inactive) | -4.67% (inactive)
CCN1CCCC1CN=Cc1c(O)n(-c2ccccc2)c(=O)c2ccccc12 (stereo not given) | 82% | 106% (inactive) | 82% (inactive) | 96.9% (inactive) | 92.9% (inactive) | -2.08% (inactive) | 95% | 92.9% | -6.89% (inactive) | -2.54% (inactive)
Cc1ccc(N2CCN(C(=S)c3ccc(N(C)C)cc3)CC2)cc1 | 89.5% | 82.5% (inactive) | 89.5% (inactive) | 91.8% (inactive) | 82.6% (inactive) | -9.83% (inactive) | 92.4% | 82.6% | -3.92% (inactive) | -6.19% (inactive)
